Measurements from ChEMBL document CHEMBL1124840 (J Med Chem, 1990).
The source made the active and inactive calls. The rule behind the calls is not given here. Positions of bridges follow the written chain, without caps; N, C: chain ends. Non-standard residues stand in square brackets, D forms with d. Residues, ends and D or L forms follow the SMILES beside them. Pen = CC(C)(S)[C@H](N)C(=O)O; hCys = N[C@@H](CCS)C(=O)O; Sar = CNCC(=O)O

Columns and labels:
Oryctolagus cuniculus [1] = organism: Oryctolagus cuniculus; test: No contractile activity was observed up to 10 uM concentration in rabbit aortic rings relative to angiotensin II; NA = no activity; type: functional; details: Aorta
Summary of the method: (§1)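 Aortic rings were taken from male New Zealand white rabbits (2–2.5 kg) and tested at analogue concentrations up to 10 µM. Potency is relative to the AII concentration/response curve run at the same time on a paired ring from the same aorta.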

[2] = target: T1, Angiotensin II receptor (AT-1) type-1 (Rattus norvegicus, UniProt P29089+P25095); test: Concentration required to 50% inhibition in specific binding of [125- I]A-II to Angiotensin II receptor in rat uterine membrane; type: cell membranes
T1 sequence (P29089 whole entry): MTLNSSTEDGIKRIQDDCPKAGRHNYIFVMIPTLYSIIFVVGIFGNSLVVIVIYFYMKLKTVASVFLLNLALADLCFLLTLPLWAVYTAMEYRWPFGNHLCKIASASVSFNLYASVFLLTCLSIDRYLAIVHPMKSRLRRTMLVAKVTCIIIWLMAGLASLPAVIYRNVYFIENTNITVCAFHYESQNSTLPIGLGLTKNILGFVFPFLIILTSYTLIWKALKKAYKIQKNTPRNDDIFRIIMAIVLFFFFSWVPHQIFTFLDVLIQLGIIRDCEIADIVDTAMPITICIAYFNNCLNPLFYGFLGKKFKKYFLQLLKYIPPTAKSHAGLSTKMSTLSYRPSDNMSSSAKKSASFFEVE
T1 sequence (P25095 whole entry): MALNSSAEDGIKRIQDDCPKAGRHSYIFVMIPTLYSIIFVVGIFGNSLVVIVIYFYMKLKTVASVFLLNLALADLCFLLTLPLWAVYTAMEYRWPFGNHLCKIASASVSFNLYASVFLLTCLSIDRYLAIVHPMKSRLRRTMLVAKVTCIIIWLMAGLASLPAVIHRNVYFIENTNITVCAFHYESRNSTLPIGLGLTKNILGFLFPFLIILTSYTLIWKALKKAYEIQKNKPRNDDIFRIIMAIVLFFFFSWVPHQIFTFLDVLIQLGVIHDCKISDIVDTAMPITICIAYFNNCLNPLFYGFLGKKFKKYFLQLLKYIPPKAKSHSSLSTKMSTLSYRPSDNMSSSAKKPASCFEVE
Summary of the method: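 Rat uterine membranes were homogenized in ice-cold Dulbecco's PBS with 5 mM EDTA, spun at 1500g then 100000g, and resuspended in 2 mM EGTA/50 mM Tris-HCl pH 7.5. Nonspecific binding was defined with 10 µM AII. IC50 came from nonlinear least-squares fits, triplicate means.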

Oryctolagus cuniculus [3] = organism: Oryctolagus cuniculus; test: No contractile activity was observed up to 10 uM concentration in rabbit aortic rings; NA = no activity; type: functional; details: Aorta
Summary of the method: (§2)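 Aortic rings were taken from male New Zealand white rabbits (2–2.5 kg) and tested at analogue concentrations up to 10 µM. pD2 was calculated from the analogue's concentration/response curve.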

Oryctolagus cuniculus [4] = organism: Oryctolagus cuniculus; test: Contractile activity in rabbit aortic rings.; type: functional, Aorta; summary of the method: as §2
Oryctolagus cuniculus [5] = organism: Oryctolagus cuniculus; test: Contractile activity in rabbit aortic rings relative to angiotensin II.; type: functional, Aorta; summary of the method: as §1
[6] = target: Type-1 angiotensin II receptor (Oryctolagus cuniculus) (UniProt P34976); test: pA2 value for Angiotensin II receptor
Chain of Type-1 angiotensin II receptor (Oryctolagus cuniculus) (P34976 whole entry, looked up): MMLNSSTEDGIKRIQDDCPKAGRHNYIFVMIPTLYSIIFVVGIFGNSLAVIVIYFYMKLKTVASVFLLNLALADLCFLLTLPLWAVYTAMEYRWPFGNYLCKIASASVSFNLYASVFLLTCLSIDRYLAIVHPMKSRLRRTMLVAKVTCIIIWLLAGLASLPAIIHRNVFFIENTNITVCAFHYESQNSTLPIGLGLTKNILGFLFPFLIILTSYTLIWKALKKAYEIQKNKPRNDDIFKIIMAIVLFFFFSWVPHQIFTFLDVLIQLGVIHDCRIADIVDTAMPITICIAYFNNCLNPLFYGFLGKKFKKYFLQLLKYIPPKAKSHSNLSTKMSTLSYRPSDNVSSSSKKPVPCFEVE

Compound	IC50 [2] [µM]	Kb [6] [µM]	Relative potency (Oryctolagus cuniculus [1])	pD2 (Oryctolagus cuniculus [3])	pD2 (Oryctolagus cuniculus [4])	Relative potency (Oryctolagus cuniculus [5])
NC(N)=NCCC[C@H](NC(=O)[C@@H](N)CC(=O)O)C(=O)N[C@H]1CSSC[C@H](C(=O)N[C@@H](Cc2c[nH]cn2)C(=O)N2CCC[C@H]2C(=O)N[C@@H](Cc2ccccc2)C(=O)O)NC(=O)[C@H](Cc2ccc(O)cc2)NC1=O	10	–	inactive	inactive	–	–
CC(=O)NCSC[C@H](NC(=O)[C@H](Cc1ccc(O)cc1)NC(=O)[C@@H](CSCNC(C)=O)NC(=O)[C@H](CCCN=C(N)N)NC(=O)[C@@H](N)CC(=O)O)C(=O)N[C@@H](Cc1c[nH]cn1)C(=O)N1CCC[C@H]1C(=O)N[C@@H](Cc1ccccc1)C(=O)O	> 10	–	inactive	inactive	–	–
NC(N)=NCCC[C@H](NC(=O)[C@@H](N)CC(=O)O)C(=O)N[C@H]1CSSC[C@@H](C(=O)N[C@@H](Cc2c[nH]cn2)C(=O)N2CCC[C@H]2C(=O)N[C@@H](Cc2ccccc2)C(=O)O)NC(=O)[C@H](Cc2ccc(O)cc2)NC1=O	0.043	–	–	–	<5	<0.0001
NC(N)=NCCC[C@H](NC(=O)[C@@H](N)CC(=O)O)C(=O)N[C@@H]1CSSC[C@@H](C(=O)N[C@@H](Cc2c[nH]cn2)C(=O)N2CCC[C@H]2C(=O)N[C@@H](Cc2ccccc2)C(=O)O)NC(=O)[C@H](Cc2ccc(O)cc2)NC1=O	–	–	inactive	inactive	–	–
CC1(C)SSC[C@H](NC(=O)[C@H](CCCN=C(N)N)NC(=O)[C@@H](N)CC(=O)O)C(=O)N[C@@H](Cc2ccc(O)cc2)C(=O)N[C@@H]1C(=O)N[C@@H](Cc1c[nH]cn1)C(=O)N1CCC[C@H]1C(=O)N[C@@H](Cc1ccccc1)C(=O)O (H-DRCY[Pen]HPF-OH; disulfide 3-5)	0.0013	–	–	–	5.8	0.001
CC1(C)SSC(C)(C)[C@@H](C(=O)N[C@@H](Cc2c[nH]cn2)C(=O)N2CCC[C@H]2C(=O)N[C@@H](Cc2ccccc2)C(=O)O)NC(=O)[C@H](Cc2ccc(O)cc2)NC(=O)[C@H]1NC(=O)[C@H](CCCN=C(N)N)NC(=O)[C@@H](N)CC(=O)O (H-DR[Pen]Y[Pen]HPF-OH; disulfide 3-5)	0.0026	–	–	–	5	0.0001
CC[C@H](C)[C@H](NC(=O)[C@@H]1CCCN1C(=O)[C@H](Cc1c[nH]cn1)NC(=O)[C@@H]1CCSSCC[C@H](NC(=O)[C@H](CCCN=C(N)N)NC(=O)CNC)C(=O)N[C@@H](Cc2ccc(O)cc2)C(=O)N1)C(=O)O (H-[Sar]R[hCys]Y[hCys]HPI-OH; disulfide 3-5)	0.0009	0.000813	inactive	inactive	–	–
CC[C@H](C)[C@H](NC(=O)[C@H](Cc1ccc(O)cc1)NC(=O)[C@@H](NC(=O)[C@H](CCCNC(=N)N)NC(=O)[C@@H](N)CC(=O)O)C(C)C)C(=O)N[C@@H](Cc1cnc[nH]1)C(=O)N1CCC[C@H]1C(=O)N[C@@H](Cc1ccccc1)C(=O)O [ANGIOTENSIN II]	–	–	–	–	8.81	–
H-DRCYIHPF-OH	0.015	–	–	–	7.68	0.092
H-DRVYCHPF-OH	0.02	–	–	–	7.21	0.031

The next lines start with results.

IC50 [2] [µM]	Kb [6] [µM]	Compound	Relative potency (Oryctolagus cuniculus [1])	pD2 (Oryctolagus cuniculus [3])	pD2 (Oryctolagus cuniculus [4])	Relative potency (Oryctolagus cuniculus [5])
10	–	CC(=O)NCSC[C@H](NC(=O)[C@H](CCCN=C(N)N)NC(=O)[C@@H](N)CC(=O)O)C(=O)N[C@@H](Cc1ccc(O)cc1)C(=O)N[C@H](CSCNC(C)=O)C(=O)N[C@@H](Cc1c[nH]cn1)C(=O)N1CCC[C@H]1C(=O)N[C@@H](Cc1ccccc1)C(=O)O	inactive	inactive	–	–
10	–	CC(=O)NCSC[C@H](NC(=O)[C@H](CCCN=C(N)N)NC(=O)[C@@H](N)CC(=O)O)C(=O)N[C@@H](Cc1ccc(O)cc1)C(=O)N[C@@H](CSCNC(C)=O)C(=O)N[C@@H](Cc1c[nH]cn1)C(=O)N1CCC[C@H]1C(=O)N[C@@H](Cc1ccccc1)C(=O)O	–	–	<5	<0.0001
0.013	–	NC(N)=NCCC[C@H](NC(=O)[C@@H](N)CC(=O)O)C(=O)N[C@H]1CSSCC[C@@H](C(=O)N[C@@H](Cc2c[nH]cn2)C(=O)N2CCC[C@H]2C(=O)N[C@@H](Cc2ccccc2)C(=O)O)NC(=O)[C@H](Cc2ccc(O)cc2)NC1=O (H-DRCY[hCys]HPF-OH; disulfide 3-5)	–	–	6.98	0.012
0.058	–	CC1(C)SSC[C@@H](C(=O)N[C@@H](Cc2c[nH]cn2)C(=O)N2CCC[C@H]2C(=O)N[C@@H](Cc2ccccc2)C(=O)O)NC(=O)[C@H](Cc2ccc(O)cc2)NC(=O)[C@H]1NC(=O)[C@H](CCCN=C(N)N)NC(=O)[C@@H](N)CC(=O)O (H-DR[Pen]YCHPF-OH; disulfide 3-5)	–	–	5	0.0001
0.01	–	NC(N)=NCCC[C@H](NC(=O)[C@@H](N)CC(=O)O)C(=O)N[C@H]1CCSSC[C@@H](C(=O)N[C@@H](Cc2c[nH]cn2)C(=O)N2CCC[C@H]2C(=O)N[C@@H](Cc2ccccc2)C(=O)O)NC(=O)[C@H](Cc2ccc(O)cc2)NC1=O (H-DR[hCys]YCHPF-OH; disulfide 3-5)	–	–	5.91	0.001
0.0021	–	NC(N)=NCCC[C@H](NC(=O)[C@@H](N)CC(=O)O)C(=O)N[C@H]1CCSSCC[C@@H](C(=O)N[C@@H](Cc2c[nH]cn2)C(=O)N2CCC[C@H]2C(=O)N[C@@H](Cc2ccccc2)C(=O)O)NC(=O)[C@H](Cc2ccc(O)cc2)NC1=O (H-DR[hCys]Y[hCys]HPF-OH; disulfide 3-5)	–	–	8.48	0.49
